Bioassay records as filed in PubChem.
CHO parental Ca – ATP-evoked calcium signal inhibitors, parental CHO, primary screen, counter-screen for OX1R antagonist project, cell-based, fluorescence, Fluo-8 calcium dye. parental CHO-K1, ATP-induced calcium, Fluo-8 fluorescence. inhibition, % at 5.6 µM. 330,000 compounds, 0.63% hits. AID 463079, 2010;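 active = inhibition above that plate's mean sample inhibition plus 3 SD, cut at about 26% in these data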;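 note: 0% = ATP-challenged DMSO wells and 100% = DMSO wells without ATP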
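Test system: untransfected parental CHO cell line; also added: ATP stimulus; dosing: 5.6 µM, single dose; signal: calcium-sensitive Fluo-8 fluorescence; measure: percent inhibition of ATP-evoked calcium rise, normalized to controls; benchmarks: low control ATP plus DMSO, high control DMSO only; replication: one well per compound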
OX1R antag-1 – antagonists of human orexin 1 receptor (OX1R). Orexin/Hypocretin receptor type 1 (Homo sapiens), O43613. OX1R-expressing cells, FRET antagonist read-out. inhibition, % at 6.6 µM. 330,000 compounds, 1.8% hits; in the data active = inhibition mostly above about 38%, no sharp cut-off; inactive = mostly below about 40%;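 note: 0% = agonist challenge alone and 100% = reference antagonist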
Target sequence (O43613 whole entry, looked up): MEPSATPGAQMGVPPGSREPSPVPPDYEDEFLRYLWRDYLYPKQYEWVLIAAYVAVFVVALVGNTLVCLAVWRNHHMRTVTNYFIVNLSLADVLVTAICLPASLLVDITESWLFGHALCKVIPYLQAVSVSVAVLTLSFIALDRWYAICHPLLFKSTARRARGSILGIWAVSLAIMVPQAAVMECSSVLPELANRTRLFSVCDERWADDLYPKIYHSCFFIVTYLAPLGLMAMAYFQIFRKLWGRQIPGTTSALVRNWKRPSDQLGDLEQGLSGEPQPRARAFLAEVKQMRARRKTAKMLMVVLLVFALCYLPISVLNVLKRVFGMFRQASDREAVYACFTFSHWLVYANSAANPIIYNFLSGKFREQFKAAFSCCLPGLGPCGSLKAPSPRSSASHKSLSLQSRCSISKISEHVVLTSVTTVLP
TAAR1 agonist – human TAAR1 agonists, primary screen, Fluo-8 calcium fluorescence, CHO RD-HGA16 cells; Trace amine-associated receptor 1 (Homo sapiens), Q96RJ0; vehicle wells 0%, saturating PEA agonist 100%; activation, % at 3 µM; 360,000 compounds, 0.99% hits; AID 624467, 2012;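 active = activation above the mean activation of all test compounds in the run plus 3 SD, cut at about 38% in these data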
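Test system: RD-HGA16 (CHO) cells co-expressing Gα16 and hTAAR1; dosing: one-point dosing at 3 µM (nominal); timing: 17-24 h seeding, 75 min 37 °C dye, 30 min RT; signal: kinetic Fluo-8 calcium fluorescence; read-out basis: % activation relative to PEA EC100 response; controls: DMSO and PEA EC100; replicates: n 1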
GPR7 antagonist – GPR7 receptor antagonists, primary screen, cell-based, fluorescence, single concentration. GPR7-expressing cells, fluorescence antagonist assay. 290,000 compounds, 1.1% hits. inhibition, % at 4.4 µM; in the data active = inhibition above about 16%, passing the limit was not always enough;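 note: cells stimulated with the agonist NPW; 0% = agonist with vehicle and 100% = vehicle without agonist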
OX1R antag-2 – OX1R (HCRTR1) antagonists, primary screen, fluorescence, CHO/OX1R cells, Fluo-8 calcium, orexin A. AID 434989, 2010. 330,000 compounds, 0.43% hits. Orexin/Hypocretin receptor type 1 (Homo sapiens), O43613. Fluo-8 calcium fluorescence. inhibition, % at 5 µM;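 active = inhibition above its plate's threshold, mean inhibition of all tested compounds on the plate plus 3 SD, cut at about 37% in these data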;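 note: 0% = orexin A challenge wells and 100% = SB-334867-A antagonist wells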
TAAR1 antag – human TAAR1 antagonists, primary screen, Fluo-8 calcium fluorescence, CHO RD-HGA16 cells | Trace amine-associated receptor 1 (Homo sapiens), Q96RJ0 | antagonist | inhibition, % at 3 µM | 360,000 compounds, 1.5% hits | AID 624466, 2012;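 active = inhibition above a per-plate cutoff, the mean inhibition of test compounds on that plate plus 3 SD, cut at about 49% in these data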;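 note: 0% = DMSO plus EC80 beta-PEA response and 100% = DMSO alone without agonist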
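System: RD-HGA16 CHO cells with stable hTAAR1 and Gα16 | Probe or stimulus: EC80 β-phenethylamine stimulus | Dosing: 3 µM, single point | Times: Dye loading 75 min at 37 °C, then 30 min room temperature | Measured by: Fluo-8 calcium-sensitive fluorescence | Read-out basis: % inhibition of agonist calcium response | Replicates: n of 1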
TAAR1 ag conf – human TAAR1 agonists, retest of hits, confirmation, Fluo-8 calcium fluorescence, CHO RD-HGA16 cells | shares compounds with TAAR1 agonist | scaled: DMSO 0%, maximal phenethylamine 100% | activation, % at 3 µM | 2,400 compounds, 82% hits;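 active = activation above a cutoff set at the run's mean compound activation plus 3 SD, cut at about 39% in these data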
Ga16 nonsel ag – nonselective calcium mobilization agonists, CHO-Ga16 cells, counter-screen for hTAAR1 agonist project, cell-based, fluorescence, CHO-Ga16 parental line; shares compounds with TAAR1 agonist; Fluo-8 calcium fluorescence; normalized to maximal ATP response, DMSO zero; activation, % at 3 µM; 2,400 compounds, 50% hits; AID 651787, 2012;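 active = activation above the run cutoff, the mean activation over all tested wells plus 3 SD, cut at about 12% in these data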;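 note: 0% = DMSO wells and 100% = maximal ATP response on the peak over basal ratio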
TAAR1 desens – TAAR1 desensitization by agonist hits, confirmation, counter-screen for TAAR1 agonist project, cell-based, fluorescence, tachyphylaxis. inhibition, % at 3 µM. AID 651951, 2012. shares compounds with TAAR1 agonist. CHO RD-HGA16 hTAAR1, Fluo-8 calcium, beta-PEA response inhibition. 2,400 compounds, 46% hits;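 active = inhibition above the run cutoff, the mean inhibition of all test compounds plus 3 SD, cut at about 49% in these data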;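 note: beta-PEA stimulus applied at its EC80; loss of beta-PEA calcium signal after compound pretreatment read as receptor desensitization; 0% = DMSO with beta-PEA at EC80 and 100% = DMSO alone without agonist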
Ga16 nonsel ant – inhibition of ATP-evoked calcium response in CHO-Ga16 cells, counter-screen for TAAR1 agonist project, cell-based, fluorescence. shares compounds with TAAR1 agonist. CHO-Ga16 ATP-induced calcium, Fluo-8 fluorescence. inhibition, % at 3 µM. 2,400 compounds, 39% hits;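 active = inhibition above the plate's mean compound inhibition plus 3 SD, computed per plate, cut at about 22% in these data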;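 note: 0% = EC80 ATP with DMSO and 100% = DMSO wells without ATP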
The depositor's hits bear a star. Only some compounds are listed: those with a hit (about 4.6% of all), similar ones and a draw of the others.

Cc1ccc(NC(=O)C23CCC(C)(C(=O)[C@H]2Br)C3(C)C)cc1 (some centres not stated) was read as CHO parental Ca -7, OX1R antag-1 9, TAAR1 agonist -2, GPR7 antagonist -9, OX1R antag-2 -21 and TAAR1 antag -27.
For O=S(=O)(c1ccccc1)N1CCCc2ccccc21 the results were CHO parental Ca 3, OX1R antag-1 17, GPR7 antagonist -12 and OX1R antag-2 -14.
For CCOC(=O)Cc1nnc(NC(=O)Nc2ccccc2)s1 the results were CHO parental Ca -15, OX1R antag-1 17, TAAR1 agonist 45*, GPR7 antagonist -5, OX1R antag-2 -22, TAAR1 antag 26, TAAR1 ag conf 67*, Ga16 nonsel ag 4, TAAR1 desens 42 and Ga16 nonsel ant 4.
NC(N)=N/N=C/c1ccc(OCc2ccccc2Cl)cc1 was read as CHO parental Ca 15, OX1R antag-1 8, TAAR1 agonist 50*, GPR7 antagonist 1, OX1R antag-2 13, TAAR1 antag -11, TAAR1 ag conf 87*, Ga16 nonsel ag 55*, TAAR1 desens 70* and Ga16 nonsel ant 61*.
O=C(NCc1cccs1)c1cc(-c2ccccc2)on1 was read as CHO parental Ca -6, OX1R antag-1 5, TAAR1 agonist 57*, GPR7 antagonist -3, OX1R antag-2 -3, TAAR1 antag 40, TAAR1 ag conf 28, Ga16 nonsel ag 19*, TAAR1 desens 14 and Ga16 nonsel ant 23*.
`CCC(OCC(O)CN1CCN(CCN2C(=O)c3cccc4cccc(c34)C2=O)CC1)c1ccccc1` (configuration not stated) gave CHO parental Ca -31, OX1R antag-1 24, TAAR1 agonist 8, GPR7 antagonist -5, OX1R antag-2 -36 and TAAR1 antag 2.
`CC1=NN(/C(=N\c2nnc(C)s2)Nc2ccccc2)[C@H](c2cccc3ccccc23)S1` gave CHO parental Ca -15, OX1R antag-1 15, TAAR1 agonist 70*, GPR7 antagonist 3, OX1R antag-2 -28, TAAR1 antag -6, TAAR1 ag conf 47*, Ga16 nonsel ag 2, TAAR1 desens 0 and Ga16 nonsel ant 11.
`CCN(Cc1ccccc1)S(=O)(=O)c1ccc(C(=O)Nc2nnc(-c3ccccc3OC)o2)cc1` gave CHO parental Ca -29, OX1R antag-1 6, TAAR1 agonist 43*, GPR7 antagonist -5, OX1R antag-2 -26, TAAR1 antag 23, TAAR1 ag conf 19, Ga16 nonsel ag 28*, TAAR1 desens 39 and Ga16 nonsel ant 33*.
Screening CCn1cc(S(=O)(=O)NCCc2ccccc2OC)cn1 returned CHO parental Ca -6, OX1R antag-1 9, TAAR1 agonist 46*, GPR7 antagonist -8, OX1R antag-2 -9, TAAR1 antag -5, TAAR1 ag conf 59*, Ga16 nonsel ag 8, TAAR1 desens 24 and Ga16 nonsel ant 7.
For O=C(N/N=C/c1ccc(-c2ccc([N+](=O)[O-])cc2)o1)C(O)c1ccccc1 (configuration not stated) the results were CHO parental Ca -12, OX1R antag-1 18, TAAR1 agonist 4, GPR7 antagonist -15, OX1R antag-2 -17 and TAAR1 antag -6.
